The test has as its system HEp-2 RSV Long CPE inhibition, luminescence viability. The test is described as follows: inhibition of RSV cytopathic effect in HEp-2, dose response, cell-based, RSV Long, synthesized compounds, set 9 (AID 504823). Summed up:
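Assay system: RSV Long-infected HEp-2 cells | Reagent: RSV strain Long at multiplicity of infection 0.45 | Doses: 0.5% DMSO final | Incubation: 6 days, 37 °C | Signal: Luminescent CPE readout | Read-out basis: % CPE inhibition scaled to cell-only and virus-only wells, IC50 by 4-parameter fit | Controls: Cell-only and virus control wells | Replication: Triplicate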
(In general: Damage to the host cells serves as the signal in cytopathic effect assays.)

Usually IC50 stands for the midpoint of a concentration-inhibition curve.

Take `COCCCNC(=O)c1ccc(Cn2c(=O)c3ccccc3n(Cc3ccc(C(F)(F)F)cc3)c2=O)cc1`: the IC50 was less than 1200 nM.
On to `COc1ccccc1CNC(=O)C1CCN(S(=O)(=O)c2cccc3nonc23)CC1`, for which the IC50 was 2900 nM.
In the case of `COCCCNC(=O)c1ccc(Cn2c(=O)c3ccccc3n(Cc3ccc(Br)cc3)c2=O)cc1` it was less than 1200 nM.
In the case of `COCCCNC(=O)c1ccc(Cn2c(=O)c3ccccc3n(Cc3ccc(OC)cc3)c2=O)cc1` it was 2400 nM; in that of `Cc1ccc(C)c(NC(=O)[C@@H]2CCCN2S(=O)(=O)c2cccc3cccnc23)c1`, 3200 nM.
In the case of `COCCCNC(=O)c1ccc(Cn2c(=O)c3ccccc3n(Cc3ccc(C)c(C(F)(F)F)c3)c2=O)cc1`, the 50% inhibitory concentration (IC50) is less than 1200 nM.
In the case of `COCCCNC(=O)c1ccc(Cn2c(=O)c3ccccc3n(Cc3ccc4nonc4c3)c2=O)cc1` it was 5600 nM; in that of `COCCCNC(=O)c1ccc(Cn2c(=O)c3ccccc3n(Cc3ccc(Cl)cc3)c2=O)cc1`, less than 1200 nM; in that of `COCCCNC(=O)c1ccc(Cn2c(=O)c3ccccc3n(Cc3ccc([N+](=O)[O-])cc3)c2=O)cc1`, less than 1200 nM.

The values above are taken from PubChem BioAssay AID504823 (Southern Research Specialized Biocontainment Screening …, 2011).
